Results reported in ChEMBL document CHEMBL1134329, “Dopamine D(3) receptor antagonists. 1. Synthesis and structure-activity relationships of 5,6-dimethoxy-N-alkyl- and N-alkylaryl-substituted 2-aminoindans” (J Med Chem, 2001).
pKi: −log10 of the molar value.

Assays:
[1] = biological target: D(2) dopamine receptor (Rattus norvegicus) (UniProt P61169); assay: Inhibition of [3H]-PNU-86170 binding at D2 dopamine receptors on CHO cell membranes; 1000 nM; format: cell-based
Outline: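 Single-point screen at 1000 nM in duplicate, reported as mean % inhibition. Rat D2 receptor stably expressed in CHO cell membranes, labelled with [3H]-PNU-86170 (2 nM). Buffer 20 mM HEPES/10 mM MgSO4 pH 7.4, 1 h at room temperature. Nonspecific binding defined by 3 µM haloperidol.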

Rattus norvegicus [2] = organism: Rattus norvegicus; assay: In vitro stability in rat hepatocytes relative to that of PNU-93385.; format: functional; conditions: Hepatocyte
Outline: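 Compound incubated alongside reference PNU-93385. Metabolism followed by HPLC with UV detection. Intrinsic clearance is expressed relative to the reference to give relative metabolic stability.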

[3] = biological target: D(3) dopamine receptor (Rattus norvegicus) (UniProt P19020); assay: Inhibition of [3H]spiperone at D3 dopamine receptors on CHO cell membranes; 1000 nM; format: cell-based
Chain of D(3) dopamine receptor (Rattus norvegicus) (P19020 whole entry): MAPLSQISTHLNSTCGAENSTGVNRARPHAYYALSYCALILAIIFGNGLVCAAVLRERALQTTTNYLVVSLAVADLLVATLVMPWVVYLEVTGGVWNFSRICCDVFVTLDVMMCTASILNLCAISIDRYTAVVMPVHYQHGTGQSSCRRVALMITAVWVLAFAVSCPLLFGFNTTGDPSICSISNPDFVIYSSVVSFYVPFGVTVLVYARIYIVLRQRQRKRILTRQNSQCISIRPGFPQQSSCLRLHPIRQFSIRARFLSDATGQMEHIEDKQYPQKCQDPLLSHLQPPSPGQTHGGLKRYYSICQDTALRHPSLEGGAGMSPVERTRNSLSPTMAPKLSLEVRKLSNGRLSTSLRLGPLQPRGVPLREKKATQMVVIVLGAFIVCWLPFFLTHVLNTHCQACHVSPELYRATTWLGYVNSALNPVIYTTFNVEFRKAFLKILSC
Outline: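 Cloned rat D3 receptor in stably transfected CHO cell membranes, filtration assay with [3H]spiperone (0.3 nM). Single concentration of 1000 nM in duplicate, given as mean % inhibition. Buffer 20 mM HEPES, 10 mM MgSO4, 150 mM NaCl, 1 mM EDTA pH 7.4, 1 h at room temperature. 3 µM haloperidol for nonspecific binding.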

D(3) dopamine receptor = D(3) dopamine receptor (Rattus norvegicus, UniProt P19020); assay: Affinity at rat D3 dopamine receptor on CHO cell membranes by [3H]spiperone displacement.
Chain of D(3) dopamine receptor (P19020 whole entry): as above

D(2) dopamine receptor = D(2) dopamine receptor (Rattus norvegicus, UniProt P61169); assay: Affinity at D2 dopamine receptor on CHO cell membranes by [3H]PNU-86170 displacement.
Chain of D(2) dopamine receptor (P61169 whole entry): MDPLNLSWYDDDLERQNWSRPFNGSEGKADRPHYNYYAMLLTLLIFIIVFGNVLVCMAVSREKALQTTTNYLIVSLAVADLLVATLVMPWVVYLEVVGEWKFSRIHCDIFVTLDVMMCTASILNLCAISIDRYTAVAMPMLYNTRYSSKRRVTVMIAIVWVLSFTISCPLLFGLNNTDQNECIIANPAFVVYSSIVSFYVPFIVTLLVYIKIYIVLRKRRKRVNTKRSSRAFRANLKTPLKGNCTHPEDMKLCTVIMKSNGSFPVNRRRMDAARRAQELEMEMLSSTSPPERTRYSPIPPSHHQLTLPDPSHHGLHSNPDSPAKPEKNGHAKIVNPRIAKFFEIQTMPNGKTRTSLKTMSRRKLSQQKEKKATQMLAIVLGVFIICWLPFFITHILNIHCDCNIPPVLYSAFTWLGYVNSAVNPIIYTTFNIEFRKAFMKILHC
Outline: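 Cloned rat D2 receptor stably expressed in CHO cells; membranes from cell pellets disrupted in ice-cold 50 mM Tris/5 mM EDTA/5 mM EGTA pH 7.4 with graded centrifugation. [3H]-PNU-86170 (2 nM) competition, 11 concentrations in duplicate, 20 mM HEPES/10 mM MgSO4 pH 7.4, 1 h room temperature. Haloperidol 3 µM defines nonspecific binding. Filtration or SPA read-out; one-site fit IC50, Ki by Cheng-Prusoff.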

[4] = biological target: T1, 5-hydroxytryptamine receptor 1A (Rattus norvegicus, UniProt P19327); assay: Binding affinity towards 5-hydroxytryptamine 1A receptor
T1 sequence (P19327 whole entry): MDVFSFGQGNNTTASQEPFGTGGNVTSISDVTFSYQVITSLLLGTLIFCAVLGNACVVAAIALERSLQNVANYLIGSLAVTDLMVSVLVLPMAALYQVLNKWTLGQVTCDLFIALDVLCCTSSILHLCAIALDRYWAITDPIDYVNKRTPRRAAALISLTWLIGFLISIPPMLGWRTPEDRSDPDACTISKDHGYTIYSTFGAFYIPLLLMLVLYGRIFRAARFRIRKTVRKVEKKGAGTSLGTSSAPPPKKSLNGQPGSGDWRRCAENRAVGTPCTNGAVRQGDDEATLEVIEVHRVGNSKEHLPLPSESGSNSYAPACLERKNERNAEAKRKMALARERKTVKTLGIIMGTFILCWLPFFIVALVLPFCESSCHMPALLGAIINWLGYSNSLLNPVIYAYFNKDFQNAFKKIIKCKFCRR
Outline: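 Competition binding with [3H]-8-OH-DPAT at 5-HT1A sites in CHO cells expressing the cloned receptor. Affinity is given as Ki (nM) with SD or 95% CI. Compounds were first screened at 1 µmol/L in a monoaminergic/opioid/adrenergic receptor profile binding assay.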

Rattus norvegicus [5] = assay: Inhibition of (+)-MK-801-induced hyperactivity in rats following 30 umol/kg i.p.; format: functional; parameters: scale not given: the % may be the effect or the level left
Outline: (§1)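 Rats given (+)-MK-801 0.2 mg/kg sc plus test compound ip, 10-200 µmol/kg, in vehicle of 0.9% NaCl in 0.25% methylcellulose. Locomotor activity expressed as % of vehicle control ±SEM, 8-26 animals per group.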

Rattus norvegicus [6] = assay: Inhibition of (+)-MK-801-induced hyperactivity in rats following 100 umol/kg i.p.; format: functional; parameters: scale not given: the % may be the effect or the level left; outline: as §1
Rattus norvegicus [7] = assay: Inhibition of (+)-MK-801-induced hyperactivity in rats following 10 uM/kg i.p.; format: functional; parameters: scale not given: the % may be the effect or the level left; outline: as §1
Rattus norvegicus [8] = assay: Inhibition of (+)-MK-801-induced hyperactivity in rats following 200 umol/kg i.p.; format: functional; parameters: scale not given: the % may be the effect or the level left; outline: as §1

Chain of D(2) dopamine receptor (Rattus norvegicus) (P61169 whole entry): as the sequence (P61169 whole entry) above

SMILES | inhibition [1] | Stability (Rattus norvegicus [2]) | inhibition [3] | pKi (D(3) dopamine receptor) | pKi (D(2) dopamine receptor) | further results
COc1cc2c(cc1OC)CC(N(C)C)C2 | 19% | 59% | 26% | – | – | –
CCCN(CCc1cccnc1)C1Cc2cc(OC)c(OC)cc2C1 | – | – | – | 6.87 | 6.54 | –
CCCN(CCC)C1Cc2ccc(O)cc2C1 (configuration not stated) | – | – | – | 7.85 | 7.28 | pKi [4]: < 5.52
COc1cc2c(cc1OC)CC(N1CCCCCC1)C2 | 2% | 32% | 3% | – | – | –
C=CCN(CC=C)C1Cc2cc(OC)c(OC)cc2C1 | 19% | 13% | 12% | – | – | –
CCCN(CCc1ccccc1)C1Cc2cc(OC)c(OC)cc2C1 | – | 12% | – | 7.49 | 7.57 | –
CCCN(CCCc1ccccc1)C1Cc2cc(OC)c(OC)cc2C1 | – | 67% | – | 7.64 | 6.81 | –
CCC(CC)NC1Cc2cc(OC)c(OC)cc2C1 | 0% | – | 0% | – | – | –
CCCN(CCCF)C1Cc2cc(OC)c(OC)cc2C1 | – | 9% | – | 6.47 | 5.74 | –
CCCN(CC1CC1)C1Cc2cc(OC)c(OC)cc2C1 | – | 23% | – | – | – | –
CCN(CC)C1Cc2cc(OC)c(OC)cc2C1 | 9% | – | 20% | – | – | –
CCCN(CCc1ccc(OC)cc1)C1Cc2cc(OC)c(OC)cc2C1 | – | 53% | – | 7.41 | 6.79 | –
CCCN(CCC)C1Cc2ccc(OC)cc2C1 (configuration not stated) | – | – | – | 7.08 | 6.58 | –
CCCN1CC[C@H]2c3c(cccc3C(N)=O)CC[C@H]21 | – | 100% | – | – | – | –
CCCNC1Cc2cc(OC)c(OC)cc2C1 | 19% | – | 17% | – | – | –
CCCN(CCc1ccsc1)C1Cc2cc(OC)c(OC)cc2C1 | – | 14% | – | 7.85 | 7.21 | –
COc1cc2c(cc1OC)CC(N)C2 | 2% | – | 0% | – | – | –
COc1cc2c(cc1OC)CC(N(CCCF)CCCF)C2 | – | 8% | 3% | – | – | –
CCCN(CCc1cccc(N)c1)C1Cc2cc(OC)c(OC)cc2C1 | – | – | – | 7.35 | 6.79 | –

SMILES | inhibition [1] | Stability (Rattus norvegicus [2]) | inhibition [3] | pKi (D(3) dopamine receptor) | pKi (D(2) dopamine receptor) | further results
CCCN(Cc1cccs1)C1Cc2cc(OC)c(OC)cc2C1 | 20% | 35% | 35% | – | – | –
CCCN(CCc1ccc(C(N)=O)cc1)C1Cc2cc(OC)c(OC)cc2C1 | – | – | – | 7.38 | 6.91 | –
CCCN(CCC)C1Cc2cccc(O)c2C1 (configuration not stated) | – | – | – | 7.38 | 8.28 | pKi [4]: 7.71
CCCN(CCC)C1Cc2cc(OC)c(OC)cc2C1 [PNU-99194A] | – | 38% | – | 7.51 | 6.00 | Control (Rattus norvegicus [5]): 447%; Control (Rattus norvegicus [6]): 391%; Control (Rattus norvegicus [7]): 583%; Control (Rattus norvegicus [8]): 143%
CCCN(CCC)C1Cc2cccc(OC)c2C1 (configuration not stated) | – | – | – | 7.35 | 8.38 | pKi [4]: 8.29
CCCN(CCc1csc(N)n1)C1Cc2cc(OC)c(OC)cc2C1 | – | – | – | 6.87 | 6.58 | –
CCCN(CCc1cccc(F)c1)C1Cc2cc(OC)c(OC)cc2C1 | – | – | – | 7.52 | 6.90 | –
CCC(C)NC1Cc2cc(OC)c(OC)cc2C1 (configuration not stated) | 4% | – | 0% | – | – | –
CCCN(C(C)CC)C1Cc2cc(OC)c(OC)cc2C1 (configuration not stated) | 2% | – | 16% | – | – | –
CCCN(Cc1ccsc1)C1Cc2cc(OC)c(OC)cc2C1 | – | 15% | – | 6.43 | 5.91 | –
CCCN(CCc1ccc(C(F)(F)F)cc1)C1Cc2cc(OC)c(OC)cc2C1 | – | – | – | 7.47 | 6.51 | –
COc1cc2c(cc1OC)CC(N1CCOCC1)C2 | 10% | 41% | -2% | – | – | –
CCCN(CC)C1Cc2cc(OC)c(OC)cc2C1 | – | 42% | – | 7.19 | 6.43 | –
CCCN(CCc1ccc(OC)c(OC)c1)C1Cc2cc(OC)c(OC)cc2C1 | – | – | – | 7.54 | 7.18 | –
COc1cc2c(cc1OC)CC(N1CCCC1)C2 | 13% | – | 4% | – | – | –
CCCCN(CCCC)C1Cc2cc(OC)c(OC)cc2C1 | 22% | 13% | – | 6.74 | – | –
CCCN(CCc1ccc(Br)cc1)C1Cc2cc(OC)c(OC)cc2C1 | – | – | – | 7.66 | 7.01 | –
CCCN(CCc1cccs1)C1Cc2cc(OC)c(OC)cc2C1 | 86% | 26% | – | 7.11 | – | –
COc1cc2c(cc1OC)CC(N(CC1CC1)CC1CC1)C2 | 15% | 22% | 0% | – | – | –
